B1: tRNA (parent)
chain: GUUCCGUUGGCGUAAUGGUAACGCGUCUCCCUCCUAAGGAGAAGACUGCGGGUUCGAGUCCCGUACGGAACG

This sample holds only a part of the variants without activity. Bounds are passed on as bounds.

Variants of B1 are the subject of the data set. Description: yeast fitness relative to wild type (ratio to wild type); higher = fitter; tRNA-Arg(CCU), competitive growth, 37 C, YPD. An outline of the steps: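 Gene amplicons from the start population and from each of six end populations were read by 100-nucleotide paired-end sequencing. Those end populations came from pooled Saccharomyces cerevisiae strains carrying tRNA-Arg(CCU) gene variants at the native locus, competed in YPD at 37°C for 24 hours. Fitness relative to wild type was worked out from changes in genotype frequencies. Genotypes needed ≥ 100 starting reads, and estimates < 0.5 were set to 0.5.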
For GUUCCGCUGGCGUAAUGGUAACGCGUCUCCCUCCUAAAGAGAAGACUGCGGGUUCGACUCCCGUACGGAACG, the yeast fitness worked out at 0.648.
The result for GUUCCGUUGACGUAAUGGUAACGCGUCUCUCUCCUAAGGAGAAGACUGCAGGUUCGAGUCCCGUACGGAACG reads 0.529; that for GUUCCGUUGGCGUAAUGGUAAUGCGUCUCCCUCCUAUGGAGAAGACUGCGGGUUCGAAUCCCGUACGGCACG, ≤ 0.5.
On to GUUCCGCUGGCGUAAUGGUAACGCGUCUCCCUCCUAAGGAGAAGACUCCGGGUUCGAGUCCCGUACCGAACG, for which the yeast fitness is ≤ 0.5.
As to GUUCCGUUGCCGUUAUGGUAACGCGUCUCCCUCCUAAGGAGAAGACUGCGGGUUCGAGUCCCGUAUGGAACG, the yeast fitness was ≤ 0.5.
The result for GUUCCGUUGGCGUAAUGGUAACGCGUAUCCCUCCUAAGGACACGACUGCGGGUUCGAGUCCCGUAUGGAACG reads 0.517; that for GUUCCGUUGGCGUAAUGGUAACGAGUCUCCCUCCUAUGGAGAAGACUGCGGGUUCGAGUCCCGUACGGAACG, 0.579.
The result for GUUCCGUUGCCGUAAUGGUAACGCGUAUCCCUCCUAAGGAGUAGACUGCGGGUUCGAGUCCGGUACGGAACG reads 0.556; that for GUUCCGUUGGCGUAAUGGUAACCUGUCUCCCUCCUAAGGAGAAGACUGCGGGUUCGCGUCCCAUAGGGAACG, ≤ 0.5.
The result for GUUUCGUUGGCGUAAUGGUAACGCAUCUCCCUCCUAAGGAGAAGACUGCGGGUUCGAGUCCCGUAUGGAACG reads 0.75.
Regarding GUUCCGUUGGCGUAAUGGUAACGCGUCUGCCUCCUAAGGAGAAGACUGCCGGUUCGAGUCCCGUAAGGAACG, the yeast fitness came to 0.518.
As to GUUCCGUUGGCGUAAUGGUAACGCGUCUCCUUCCUAAGGACACGACUGCGGGUUCGAGUCCCGUACGGAACG, the yeast fitness amounted to 0.722.
The result for GUUCCGUUCGCGUUAUGGUAACGGGUCUCCCUCCGAAGGAGAAGACUGCCGGUUCGAGUCCCGUACGGAACG reads ≤ 0.5; that for GUUCCGUUGGCCUAAUGGUAACGUGUCUCCCUCCUAAGGAGAAGACUGCGGGUUCGAGUCCCGUACCGAACG, 0.536; that for GUUGCGUUGGCGUAAUGGUAACGCGUCUCCCUCUUAAGGAGAAGACUGCGGGUUCGAGUCCCGUAGGGAACG, ≤ 0.5.
The result for GUCCCGUUGGCGUAAUGAUAACGCGUCUCCGUCCUAAGGAGAAGACUGCGGGUUCGAGUCCCGUACGGAACG reads ≤ 0.5; that for GUUCCGUUGGCGUAGUGGUAACGCGUCUCCCUCCUAAGGAGAAGACUGCGGGUCCGAGUCCCGUAAGGAACG, ≤ 0.5; that for GUUCCGUUCGCGUAAUGGUAACGCGUUUCCCUCCUAAGGAGAAGACUGCGGGAUCGAGUCCCGUACGGAACG, 0.548.
Regarding GUUCCGUUGGCGUAAUGGUAACGCAUCUCCCUCUUAAGGAGAAGACUGCGGGUUCGAGUCCCGUACGGAACG, the yeast fitness stood at 0.574.
The result for GUUCCGUUGGCGUAAUGGUAACGCGUCUGCCUCCUAAGGAGAAGAGUCCGGGUUCGAGUCCCGUACGGAACG reads 0.533; that for GUUUCGUUGGCGUAAUGGUACCGCGUCUCAGCCCUAAGGACAAGACUGCGGGUUUGAGUCCCGUACGGAACG, ≤ 0.5; that for GUUCCGUCGGCGUAAUAGUAACGCGUCUCCCUCCUAAGGAGAAGACUGCGGGUUCGAGUCCCGUACGGAUCG, ≤ 0.5.
The result for GUUCCGUUGGCGUAAUGGUAACGCGUUUCCCUCCUAAGGAGAAGACUGCGAGUUCGAGUCCCGAACGGGACG reads ≤ 0.5; that for GUUCCGUUGGCGUAAUGGUAGCGCGUCUCCCUCCUAAGGAAAAGACUGCGGGUUCGAGUUCCGUACGGAACG, 0.574; that for GUUCCGUUGGCGUAAUGGUAACGGAUCUCGCUCCUAAGGAGAAGACUGCGGGUUCGAGUCCCGUACGGAACG, ≤ 0.5.
The result for GUUCCGUUGGCGUAAUGGUAACGCGUCUCCCUCCUAAGGAGAAGACUGCGGGUUCGAGACCCGUACGUAACG reads 0.769.
In the case of GUUCCGUUGGCGUAAUGGUAGCGCCUGUCCCUCCUAAGGAGCAGACUGCGGGUUCGAGUCCCGUACGCAACG, the yeast fitness was ≤ 0.5.
The result for GUUCCGUUGGCGUAAAGGUAACGCGUCUCCCUCCUAAGGAGAAGACUGCGGGUUCGACUCCCGUACGGAACG reads 0.963; that for GUACCGUUGGCGUGAUGGUAACCCGUCUCCCUCCUAAGGAGAAGACUGGGGGUUCGAGUCCCGUACGGAACG, 0.503; that for GUUAUGUCGGCGUAAUGGUAACGCGUCUCCCUCCUAAGGAGAAGACUGCGGGUUCGAGUCCCGAACGGAACG, ≤ 0.5.
The result for GUUCAGUUGGCGUAAUGGUAGCGCGUCUCCGUCCUAAGGAGAAGACUGCGGGUUCGAGUCCCGUACGGAACG reads 0.62.
As to GUUCCGUUGGCGUAAUGGUAACGCGCCUCCCUCCUAUGGAGAAGUCUGCGGGUUCGAGUCCCAUACGGAACG, the yeast fitness was ≤ 0.5.
The result for GUUCCGUUGGUGUAAUGGUAACGCGUCUCACGCCUAAGGAGAAGACUGUGGGUUGGAGUCCCGUACGGAACG reads ≤ 0.5.
The result for GUUCCGUUGGCGUAAUGGUAACGCGUCUCCCUCCUAAGGGGAAGACUGCGGGUUCGUGUCCCGUGCGGAACG reads 0.531.
The result for GUUCCGUUAGCGUAAUGGUAACGCGUCCCCCUCCUAAGGAGAAAACUGCGCGUUCGACUCCCGUACGGAACG reads 0.51.
In the case of GUUCCGUUGGCGUAAUCGUAACGCGUCUCGCUCCUAAGGAGAAGACUGUGGGUUCGCGUCGCGUACGGAACG, the yeast fitness was ≤ 0.5.
The result for GUUCCGUUGGCGUACUGGUAACGCGUCUCCCUCCUAAGAAGAAGACUGCGGGUUCGAGUCCCGUGCGGAUCG reads ≤ 0.5; that for GGUCCGUUGGCGUAAUGGUAACGCGUUUCCCUCCUAAGGAGAAGACUGCGGGUUCGAGUCCCGUACGGAACG, 0.878.

The values are drawn from the RNAGym collection of RNA variant scans (doi:10.1126/science.aae0568).
